According to ChEMBL document CHEMBL4368872, “Synthesis and anticonvulsant activity of phenoxyacetyl derivatives of amines, including aminoalkanols and amino acids” (Medchemcomm, 2018):
The source made the active and inactive calls.

How the values were obtained:
Mus musculus [1] = experiment: Anticonvulsant activity in CF-1 mouse model of maximal electroshock-induced seizure assessed as suppression of tonic hind limb extension at 30 mg/kg, ip measured at 0.5 hrs post dose; format: functional, organism-based
Summary of the method: (§1)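 Mice dosed i.p. and given maximal electroshock at 50 mA. Read-out is protection, reported as number protected / number tested at 0.25, 0.5, 1 and 4 h after dosing.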

Mus musculus [2] = experiment: Anticonvulsant activity in CF-1 mouse model of maximal electroshock-induced seizure assessed as suppression of tonic hind limb extension at 100 mg/kg, ip measured at 1 hr post dose; format: functional, organism-based; summary of the method: as §1
Mus musculus [3] = experiment: Anticonvulsant activity in CF-1 mouse model of subcutaneous pentylenetetrazole-induced seizure assessed as reduction in convulsions at 100 mg/kg, ip measured at 4 hrs post dose; format: functional, organism-based
Summary of the method: (§2)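 Mice dosed i.p., then given pentylenetetrazole 85 mg/kg in 0.9% NaCl s.c. into the posterior midline of the neck. Seizures watched for at least 30 min. Scored as protected / tested at 0.5 and 4 h.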

Mus musculus [4] = experiment: Anticonvulsant activity in CF-1 mouse model of subcutaneous pentylenetetrazole-induced seizure assessed as reduction in convulsions at 300 mg/kg, ip measured at 4 hrs post dose; format: functional, organism-based; summary of the method: as §2
[5] = Neurotoxicity in CF-1 mouse at 30 mg/kg, ip measured after 0.5 hrs by rotarod test; format: toxicity, organism-based; settings: in vivo
Summary of the method: (§3)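 Mice dosed i.p. were placed on a 1 in. knurled rod turning at 6 rpm. Toxicity was scored as failure to keep balance for at least 1 min, i.e. falling off three or more times. Results are reported as animals showing toxicity / animals tested at each time point.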

[6] = Neurotoxicity in CF-1 mouse at 300 mg/kg, ip measured after 4 hrs by rotarod test; format: toxicity, organism-based; settings: in vivo; summary of the method: as §3
[7] = Neurotoxicity in Sprague-Dawley rat at 30 mg/kg, po measured after 0.5 hrs by rotarod test; format: toxicity, organism-based; settings: in vivo
Summary of the method: (§4)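 Rat neurotoxicity after i.p. or p.o. dosing was scored as animals impaired / animals tested at each time point. For p.o. dosing, TD50 was obtained by probit analysis.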

[8] = Neurotoxicity in Sprague-Dawley rat at 30 mg/kg, po measured after 1 hr by rotarod test; format: toxicity, organism-based; settings: in vivo; summary of the method: as §4
[9] = Neurotoxicity in Sprague-Dawley rat at 100 mg/kg, ip measured after 1 hr by rotarod test; format: toxicity, organism-based; settings: in vivo; summary of the method: as §4
[10] = Intrinsic clearance in rat liver microsomes at 20 uM preincubated for 15 mins followed by NADPH generating system addition and measured after 5 to 60 mins by LC-MS/MS analysis; format: ADME, Microsome; settings: read-out: CLH
Summary of the method: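 Test compound at 20 µM preincubated 15 min with male rat liver microsomes (0.4 mg ml⁻¹) in 100 mM potassium phosphate, pH 7.4. Started with NADP⁺ (3.4 mM), glucose 6-phosphate (7.7 mM) and G6PDH (0.6 U ml⁻¹). Run 5–60 min at 37 °C in duplicate, stopped with cold perchloric acid plus internal standard, supernatant analysed by LC-MS/MS. Half-life and Cl_int derived by literature methods.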

[11] = Retention time of the compound in rat liver microsomes by LC-MS/MS analysis; format: ADME, Microsome
[12] = Mutagenicity in Salmonella typhimurium TA100 assessed as mutagenicity index at 50 to 500 ug/plate preincubated for 30 mins followed by top agar addition and measured after 48 hrs in absence of liver S9 fraction by Ames test; format: toxicity; settings: salmonella enterica subsp. enterica serovar typhimurium, s9, 48 h
Summary of the method: (§5)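 Ames plate incorporation in S. typhimurium TA100 or TA1535, with or without S9. Overnight culture, compound in DMSO (50–500 µg per plate) and buffer or S9 mix preincubated 30 min at 37 °C, then top agar on glucose minimal agar. Incubated 48 h at 37 °C, revertants counted in triplicate. Vehicle negative control; NaN3 (−S9) and 2AA (+S9) positive controls. MI = revertants with compound / negative-control revertants; MI ≥ 2 with dose-response counts as positive.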

[13] = Mutagenicity in Salmonella typhimurium TA1535 assessed as mutagenicity index at 50 to 500 ug/plate preincubated for 30 mins followed by top agar addition and measured after 48 hrs in presence of liver S9 fraction by Ames test; format: toxicity, subcellular; settings: salmonella enterica subsp. enterica serovar typhimurium, s9, 48 h; summary of the method: as §5
[14] = Mutagenicity in Salmonella typhimurium TA1535 assessed as mutagenicity index at 50 to 500 ug/plate preincubated for 30 mins followed by top agar addition and measured after 48 hrs in absence of liver S9 fraction by Ames test; format: toxicity; settings: salmonella enterica subsp. enterica serovar typhimurium, s9, 48 h; summary of the method: as §5
Salmonella typhimurium [15] = experiment: Antimutagenic activity against Salmonella typhimurium TA100 assessed as inhibition of NaN3-induced mutation at 500 ug/plate preincubated for 30 mins followed by top agar addition and measured after 48 hrs in presence of liver S9 fraction by Ames test relative to control; format: organism-based; settings: salmonella enterica subsp. enterica serovar typhimurium, s9, 48 h
Salmonella typhimurium [16] = experiment: Antimutagenic activity against Salmonella typhimurium TA1535 assessed as inhibition of NaN3-induced mutation at 100 ug/plate preincubated for 30 mins followed by top agar addition and measured after 48 hrs in presence of liver S9 fraction by Ames test relative to control; format: organism-based; settings: salmonella enterica subsp. enterica serovar typhimurium, s9, 48 h
Mus musculus [17] = experiment: Anticonvulsant activity in CF-1 mouse model of maximal electroshock-induced seizure assessed as suppression of tonic hind limb extension at 110 mg/kg, ip measured at 1 hr post dose; format: functional, organism-based; summary of the method: as §1
Mus musculus [18] = experiment: Anticonvulsant activity in CF-1 mouse model of maximal electroshock-induced seizure assessed as suppression of tonic hind limb extension at 110 mg/kg, ip measured at 4 hrs post dose; format: functional, organism-based; summary of the method: as §1
Rattus norvegicus [19] = experiment: Anticonvulsant activity in po dosed Sprague-Dawley rat model of maximal electroshock-induced seizure assessed as suppression of tonic hind limb extension; format: functional
Summary of the method: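 Rats dosed p.o. and tested by MES at 150 mA. ED50 derived by probit analysis from quantitative dose groups, run at the time of peak effect (hours).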

[20] = Neurotoxicity in Sprague-Dawley rat at 300 mg/kg, ip measured after 1 hr by rotarod test; format: toxicity, organism-based; settings: in vivo; summary of the method: as §4
[21] = Neurotoxicity in Sprague-Dawley rat at 30 mg/kg, ip measured after 4 hrs by rotarod test; format: toxicity, organism-based; settings: in vivo; summary of the method: as §4
[22] = Neurotoxicity in Sprague-Dawley rat at 100 mg/kg, ip measured after 4 hrs by rotarod test; format: toxicity, organism-based; settings: in vivo; summary of the method: as §4
Rattus norvegicus [23] = experiment: Anticonvulsant activity in hippocampal kindling Sprague-Dawley rat model assessed as after discharge time at 100 mg/kg, ip administered as single dose measured immediately; format: functional
Summary of the method: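 Rats implanted with a hippocampal electrode and kindled with suprathreshold trains (200 µA, 10 s, 50 Hz) every 30 min for 6 h on alternate days until fully kindled. One week later they received a single i.p. dose. Seizure score (Racine scale) and afterdischarge duration were recorded at 0–135 min and compared with the control stimulus given 15 min before dosing; each animal served as its own control. Values are mean ± SEM.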

Astrocyte = experiment: Cytotoxicity against mouse astrocytes at 10 to 200 uM after 24 hrs by MTT assay; format: cell-based
Summary of the method: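 Mouse astrocyte line (CRL-2541) grown in DMEM with 10% FBS at 37 °C, 5% CO2. Seeded at 1×10^4 per well in 1% FBS medium, treated with 10–200 µM for 24 h against vehicle controls. MTT reagent added for 4 h at 37 °C, crystals dissolved, absorbance read at 570 nm.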

SMILES	Activity (Mus musculus [1])	Activity (Mus musculus [2])	Activity (Mus musculus [3])	Activity (Mus musculus [4])	Activity [5]	Activity [6]	Activity [7]	Activity [8]	Activity [9]	microsomal CLint at 20 µM [10] [µL/min/mg]	Retention_time [11] [min]	Activity index [12]	Activity index [13]	Activity index [14]	inhibition (INH) (Salmonella typhimurium [15]) [%]	inhibition (INH) (Salmonella typhimurium [16]) [%]	other results
CCC(O)CNC(=O)COc1c(C)cccc1C (stereo not given)	inactive	inactive	inactive	inactive	Non-Toxic	Non-Toxic	Non-Toxic	Non-Toxic	Non-Toxic	57	5.15	0.7 to 1.7	0.7 to 1.7	0.7 to 1.7	47	51	
Cc1cccc(C)c1OCC(=O)N[C@H](C)CO	inactive	inactive	inactive	inactive	Non-Toxic	Non-Toxic	Non-Toxic	Non-Toxic	Non-Toxic	9.5	4.73	0.7 to 1.7	0.7 to 1.7	0.7 to 1.7	40	43	Activity (Mus musculus [17]): inactive; Activity (Mus musculus [18]): inactive; ED50 (Rattus norvegicus [19]): 12 mg/kg; Activity [20]: Toxic; Activity [21]: Non-Toxic; Activity [22]: Non-Toxic; Time (Rattus norvegicus [23]): 68 s; Activity (Astrocyte): Non-Toxic
